Source: ChEMBL document CHEMBL1125014, “Synthesis and structure-activity relationships of new 9-N-alkyl derivatives of 9(S)-erythromycylamine” (1990)
In brackets after ≈: the same amount, converted by molar mass.

How the values were obtained:
Assay type in all cases: functional
[1] = tested on: Streptococcus pyogenes; test: MIC value measured against streptococcus pyogenes C203
[2] = tested on: Staphylococcus aureus; test: MIC value measured against staphylococcus aureus X1
[3] = tested on: Staphylococcus epidermidis; test: microbe, parasite or virus in culture
[4] = tested on: Streptococcus pyogenes; test: Effective dose against mice infected with streptococcus pyogenes after peroral administration (in vivo); details: in Mus musculus, po
[5] = tested on: Haemophilus influenzae; test: MIC value was measured against haemophilus influenzae CL
[6] = tested on: Staphylococcus aureus; test: Effective dose against mice infected with Staphylococcus aureus after peroral administration (in vivo); details: in Mus musculus, po
[7] = tested on: Streptococcus pneumoniae; test: MIC value measured against streptococcus pneumoniae Park1
[8] = tested on: Haemophilus influenzae; test: MIC value was measured against haemophilus influenzae.
Procedure, shortened: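 Susceptibility determined by standard agar-dilution method against a panel of bacterial strains.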

[9] = tested on: Streptococcus pneumoniae; test: Effective dose against mice infected with streptococcus pneumoniae after peroral administration (in vivo); details: in Mus musculus, po

Row | Compound | MIC [1] | MIC [2] | MIC [3] | MIC [5] | MIC [7] | MIC [8] | ED50 [4] | ED50 [6] | ED50 [9]
1 | CC[C@H]1OC(=O)[C@H](C)[C@@H](OC2CC(C)(OC)C(O)C(C)O2)[C@H](C)[C@@H](OC2OC(C)CC(N(C)C)C2O)[C@](C)(O)C[C@@H](C)[C@H](NCCCCCO)[C@H](C)[C@@H](O)[C@]1(C)O (stereo not given in full) | 0.008 µg/mL (≈ 0.00974 µM) | 0.5 µg/mL (≈ 0.609 µM) | 0.5 µg/mL (≈ 0.609 µM) | 2 µg/mL (≈ 2.44 µM) | 0.008 µg/mL (≈ 0.00974 µM) | 2 µg/mL (≈ 2.44 µM) | 43 mg/kg | > 50 mg/kg | > 50 mg/kg
2 | CC[C@H]1OC(=O)[C@H](C)[C@@H](OC2CC(C)(OC)C(O)C(C)O2)[C@H](C)[C@@H](OC2OC(C)CC(N(C)C)C2O)[C@](C)(O)C[C@@H](C)[C@H](NCCC(C)C)[C@H](C)[C@@H](O)[C@]1(C)O (stereo not given in full) | 0.06 µg/mL (≈ 0.0745 µM) | 1 µg/mL (≈ 1.24 µM) | 0.25 µg/mL (≈ 0.311 µM) | 1 µg/mL (≈ 1.24 µM) | 0.03 µg/mL (≈ 0.0373 µM) | 1 µg/mL (≈ 1.24 µM) | 9 mg/kg | 13 mg/kg | 11 mg/kg
3 | CCCCCCCCCCCCN[C@@H]1[C@H](C)[C@@H](O)[C@](C)(O)[C@@H](CC)OC(=O)[C@H](C)[C@@H](OC2CC(C)(OC)C(O)C(C)O2)[C@H](C)[C@@H](OC2OC(C)CC(N(C)C)C2O)[C@](C)(O)C[C@H]1C (stereo not given in full) | 0.5 µg/mL (≈ 0.554 µM) | 4 µg/mL (≈ 4.43 µM) | 4 µg/mL (≈ 4.43 µM) |  | 0.06 µg/mL (≈ 0.0664 µM) |  | > 50 mg/kg | > 45 mg/kg | > 50 mg/kg
4 | CC[C@H]1OC(=O)[C@H](C)[C@@H](OC2CC(C)(OC)C(O)C(C)O2)[C@H](C)[C@@H](OC2OC(C)CC(N(C)C)C2O)[C@](C)(O)C[C@@H](C)[C@H](NC)[C@H](C)[C@@H](O)[C@]1(C)O (stereo not given in full) | 0.06 µg/mL (≈ 0.0801 µM) | 1 µg/mL (≈ 1.34 µM) | 0.25 µg/mL (≈ 0.334 µM) | 0.5 µg/mL (≈ 0.668 µM) |  | 0.5 µg/mL (≈ 0.668 µM) | 21 mg/kg | 44 mg/kg | 35 mg/kg
5 | CC[C@H]1OC(=O)[C@H](C)[C@@H](OC2CC(C)(OC)C(O)C(C)O2)[C@H](C)[C@@H](OC2OC(C)CC(N(C)C)C2O)[C@](C)(O)C[C@@H](C)[C@H](NCCC(C)CCCC(C)(C)OC)[C@H](C)[C@@H](O)[C@]1(C)O (stereo not given in full) | 0.015 µg/mL (≈ 0.0166 µM) | 0.5 µg/mL (≈ 0.552 µM) | 0.25 µg/mL (≈ 0.276 µM) | 1 µg/mL (≈ 1.1 µM) |  | 1 µg/mL (≈ 1.1 µM) | 25 mg/kg | > 46 mg/kg | 24 mg/kg

The remaining molecules from weak to strong by MIC [1], led by results:

Row | MIC [1] | MIC [2] | MIC [3] | MIC [5] | MIC [7] | MIC [8] | Compound | ED50 [4] | ED50 [6] | ED50 [9]
6 | 1 µg/mL (≈ 1.2 µM) | 16 µg/mL (≈ 19.3 µM) | 8 µg/mL (≈ 9.63 µM) | 32 µg/mL (≈ 38.5 µM) | 0.12 µg/mL (≈ 0.144 µM) | 32 µg/mL (≈ 38.5 µM) | CC[C@H]1OC(=O)[C@H](C)[C@@H](OC2CC(C)(OC)C(O)C(C)O2)[C@H](C)[C@@H](OC2OC(C)CC(N(C)C)C2O)[C@](C)(O)C[C@@H](C)[C@H](N(C)C2CCCCC2)[C@H](C)[C@@H](O)[C@]1(C)O (stereo not given in full) | > 50 mg/kg | > 50 mg/kg | > 50 mg/kg
7 | 0.5 µg/mL (≈ 0.632 µM) | 8 µg/mL (≈ 10.1 µM) | 8 µg/mL (≈ 10.1 µM) | 32 µg/mL (≈ 40.5 µM) | 0.5 µg/mL (≈ 0.632 µM) | 32 µg/mL (≈ 40.5 µM) | CC[C@H]1OC(=O)[C@H](C)[C@@H](OC2CC(C)(OC)C(O)C(C)O2)[C@H](C)[C@@H](OC2OC(C)CC(N(C)C)C2O)[C@](C)(O)C[C@@H](C)[C@H](N(C)C(C)C)[C@H](C)[C@@H](O)[C@]1(C)O (stereo not given in full) |  |  | 
8 | 0.25 µg/mL (≈ 0.322 µM) | 1 µg/mL (≈ 1.29 µM) | 0.5 µg/mL (≈ 0.643 µM) | 2 µg/mL (≈ 2.57 µM) | 0.12 µg/mL (≈ 0.154 µM) | 2 µg/mL (≈ 2.57 µM) | CC[C@H]1OC(=O)[C@H](C)[C@@H](OC2CC(C)(OC)C(O)C(C)O2)[C@H](C)[C@@H](OC2OC(C)CC(N(C)C)C2O)[C@](C)(O)C[C@@H](C)[C@H](NC(C)C)[C@H](C)[C@@H](O)[C@]1(C)O (stereo not given in full) | 13 mg/kg | 32 mg/kg | 13 mg/kg
9 | 0.12 µg/mL (≈ 0.157 µM) | 1 µg/mL (≈ 1.31 µM) | 1 µg/mL (≈ 1.31 µM) | 1 µg/mL (≈ 1.31 µM) | 0.03 µg/mL (≈ 0.0393 µM) | 1 µg/mL (≈ 1.31 µM) | CCN[C@@H]1[C@H](C)[C@@H](O)[C@](C)(O)[C@@H](CC)OC(=O)[C@H](C)[C@@H](OC2CC(C)(OC)C(O)C(C)O2)[C@H](C)[C@@H](OC2OC(C)CC(N(C)C)C2O)[C@](C)(O)C[C@H]1C (stereo not given in full) | 13 mg/kg | 23 mg/kg | 13 mg/kg
10 | 0.06 µg/mL (≈ 0.0698 µM) | 1 µg/mL (≈ 1.16 µM) | 0.5 µg/mL (≈ 0.582 µM) |  |  |  | CC[C@H]1OC(=O)[C@H](C)[C@@H](OC2CC(C)(OC)C(O)C(C)O2)[C@H](C)[C@@H](OC2OC(C)CC(N(C)C)C2O)[C@](C)(O)C[C@@H](C)[C@H](NCC2CCCCCCC2)[C@H](C)[C@@H](O)[C@]1(C)O (stereo not given in full) |  |  | 
11 | 0.03 µg/mL (≈ 0.0418 µM) | 0.25 µg/mL (≈ 0.348 µM) | 0.25 µg/mL (≈ 0.348 µM) | 4 µg/mL (≈ 5.57 µM) |  |  | CC[C@H]1OC(=O)[C@H](C)[C@@H](OC2CC(C)(OC)C(O)C(C)O2)[C@H](C)[C@@H](OC2OC(C)CC(N(C)C)C2O)[C@](C)(O)C[C@@H](C)C(=O)[C@H](C)[C@@H](O)[C@H]1C (stereo not given in full) |  |  | 
12 | 0.015 µg/mL (≈ 0.0171 µM) | 1 µg/mL (≈ 1.14 µM) | 1 µg/mL (≈ 1.14 µM) | 2 µg/mL (≈ 2.29 µM) | 0.015 µg/mL (≈ 0.0171 µM) | 2 µg/mL (≈ 2.29 µM) | CCCCCCCCCCN[C@@H]1[C@H](C)[C@@H](O)[C@](C)(O)[C@@H](CC)OC(=O)[C@H](C)[C@@H](OC2CC(C)(OC)C(O)C(C)O2)[C@H](C)[C@@H](OC2OC(C)CC(N(C)C)C2O)[C@](C)(O)C[C@H]1C (stereo not given in full) | > 50 mg/kg | > 50 mg/kg | > 50 mg/kg
